Source: ChEMBL document CHEMBL1126550, “Nanomolar-affinity, non-peptide oxytocin receptor antagonists” (J Med Chem, 1993)

Assays:
Vasopressin V1 receptor = Vasopressin V1 receptor (Rattus norvegicus, UniProt P48974+P30560); assay: Inhibition of radioligand [3H]AVP binding to the vasopressin V1 receptor in rat liver tissue
Method in brief: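 Crude membranes from male rat liver (V1 sites) competed with 1 nM [3H]AVP (80–90 Ci/mmol). Equilibrium 30 min, 30 °C, buffer 100 mM Tris-HCl, 5 mM MgCl2, 0.1% BSA, 50 μM PMSF, 50 μg/mL bacitracin, pH 8.0. 10 μM unlabeled AVP for nonspecific binding. Filtration through glass-fiber filters. IC50 from linear regression over seven concentrations.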

Vasopressin V2 receptor = Vasopressin V2 receptor (Rattus norvegicus, UniProt Q00788); assay: Inhibition of radioligand [3H]-AVP binding to the vasopressin V2 receptor in rat kidney tissue
Chain of Vasopressin V2 receptor (Q00788 whole entry): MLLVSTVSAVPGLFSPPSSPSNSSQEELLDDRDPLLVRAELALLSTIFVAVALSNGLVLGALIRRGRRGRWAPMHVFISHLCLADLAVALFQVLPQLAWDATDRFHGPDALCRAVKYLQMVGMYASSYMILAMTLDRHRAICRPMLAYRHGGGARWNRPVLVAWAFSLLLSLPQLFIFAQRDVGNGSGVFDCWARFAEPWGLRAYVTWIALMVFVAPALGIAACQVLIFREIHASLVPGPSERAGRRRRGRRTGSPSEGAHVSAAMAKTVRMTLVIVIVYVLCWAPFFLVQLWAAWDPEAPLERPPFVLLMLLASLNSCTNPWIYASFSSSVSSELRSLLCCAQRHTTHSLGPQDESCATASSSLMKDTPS
Method in brief: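 [3H]AVP (80–90 Ci/mmol) at 2 nM competed on crude membranes from male rat kidney medulla (V2 sites). Equilibrium 30 min at 30 °C in 100 mM Tris-HCl, 5 mM MgCl2, 0.1% BSA, 50 μM PMSF, 50 μg/mL bacitracin, pH 8.0. Nonspecific binding with 10 μM unlabeled AVP. Glass-fiber filtration. IC50 by linear regression of % inhibition vs log concentration, seven concentrations.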

Oxytocin receptor = target: T1, Oxytocin receptor (Rattus norvegicus, UniProt P70536); assay: Inhibition of radioligand [3H]oxytocin binding at the oxytocin (OT) receptor in rat uterine tissue
T1 sequence (P70536 whole entry): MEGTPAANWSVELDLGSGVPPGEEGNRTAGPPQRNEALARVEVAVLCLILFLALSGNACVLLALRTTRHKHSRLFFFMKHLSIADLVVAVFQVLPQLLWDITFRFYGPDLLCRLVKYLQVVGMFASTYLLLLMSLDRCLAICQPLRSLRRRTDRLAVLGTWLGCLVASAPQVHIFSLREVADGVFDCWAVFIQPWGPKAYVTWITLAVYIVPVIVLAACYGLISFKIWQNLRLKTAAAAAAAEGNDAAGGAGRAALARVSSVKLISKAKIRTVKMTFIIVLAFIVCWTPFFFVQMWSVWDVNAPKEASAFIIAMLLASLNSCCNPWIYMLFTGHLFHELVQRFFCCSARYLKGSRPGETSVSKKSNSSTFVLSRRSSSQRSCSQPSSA
Method in brief: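 Uteri taken from rats given diethylstilbestrol dipropionate (0.3 mg/kg ip, 18–24 h before), crude membranes. 1 nM [3H]OT (30–60 Ci/mmol), equilibrium 60 min at 22 °C in 50 mM Tris-HCl, 5 mM MgCl2, 0.1% BSA, pH 7.4. Nonspecific binding with 1 mM unlabeled OT. Filtered on glass fiber. Initial single-concentration screen, then IC50 from seven concentrations by linear regression.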

SMILES | IC50 (Vasopressin V1 receptor) [µM] | IC50 (Vasopressin V2 receptor) [µM] | IC50 (Oxytocin receptor) [µM]
CC(C)[C@H](N)C(=O)NC[C@@]1(O)C[C@H]2CC[C@]1(CS(=O)(=O)N1CCC3(C=Cc4ccccc43)CC1)C2(C)C | 0.29 | 4.9 | 0.043
CC1(C)[C@@H]2CC[C@@]1(CS(=O)(=O)N1CCC3(CCc4ccccc43)CC1)[C@@H](NC(=O)CCc1cccnc1)C2 | > 3 | > 3 | 0.18
CCCS(=O)(=O)N[C@H]1C[C@H]2CC[C@]1(CS(=O)(=O)N1CCC3(CCc4ccccc43)CC1)C2(C)C | > 1 | 10 | 0.31
CC1(C)[C@@H]2CC[C@@]1(CS(=O)(=O)N1CCC3(CCc4ccccc43)CC1)[C@@H](N1C(=O)NC(=O)C1=O)C2 | 9.2 | 16 | 0.18
CC1(C)[C@@H]2CC[C@@]1(CS(=O)(=O)N1CCC3(CCc4ccccc43)CC1)[C@@H](NC(=O)CC1CCCNC1)C2 (some centres undefined) | 1.5 | 12 | 0.13
CC1(C)[C@@H]2CC[C@@]1(CS(=O)(=O)N1CCC3(C=Cc4ccccc43)CC1)C(=O)C2 | > 10 | > 10 | 1.8
CC1(C)[C@H]2CC[C@]1(CS(=O)(=O)N1CCC3(CCc4ccccc43)CC1)[C@H](NC(=O)Cc1c[nH]cn1)C2 | > 3 | > 3 | 1.2
CC1(C)[C@@H]2CC[C@@]1(CS(=O)(=O)N1CCC3(C=Cc4ccccc43)CC1)[C@@](O)(CCNC(=O)CC1CN3CCC1CC3)C2 (some centres undefined) | 0.64 | 6.2 | 0.1
CC1(C)[C@@H]2CC[C@@]1(CS(=O)(=O)N1CCC3(CCc4ccccc43)CC1)[C@@H](NC(=O)Cc1csc(N)n1)C2 | > 3 | > 3 | 0.17
CC1(C)[C@@H]2CC[C@@]1(CS(=O)(=O)N1CCC3(CCc4ccccc43)CC1)[C@@H](NC(=O)c1cccnc1)C2 | > 1 | > 10 | 0.26
Cn1cncc1CC(=O)N[C@H]1C[C@H]2CC[C@]1(CS(=O)(=O)N1CCC3(CCc4ccccc43)CC1)C2(C)C | 2.9 | 7.5 | 0.048
CC(C)[C@@H](N)C(=O)N[C@H]1C[C@H]2CC[C@]1(CS(=O)(=O)N1CCC3(CCc4ccccc43)CC1)C2(C)C | 3 | > 3 | 0.11
CC1(C)[C@@H]2CC[C@@]1(CS(=O)(=O)N1CCC3(CCc4ccccc43)CC1)[C@@H](NC(=O)NC1CN3CCC1CC3)C2 (single isomer, unassigned; isomer B) | 2.1 | 11 | 0.037
CC1(C)[C@@H]2CC[C@@]1(CS(=O)(=O)N1CCC3(CCc4ccccc43)CC1)[C@@H](NC(=O)[C@H](N)CCS(C)(=O)=O)C2 | 5.2 | 12 | 0.045
CC1(C)[C@@H]2CC[C@@]1(CS(=O)(=O)N1CCC3(CCc4ccccc43)CC1)[C@@H](N)C2 | > 10 | > 10 | 30
CC1(C)[C@@H]2CC[C@@]1(CS(=O)(=O)N1CCC3(CCc4ccccc43)CC1)[C@@H](N1C(=O)NC(CC(=O)Nc3nn[nH]n3)C1=O)C2 (some centres undefined) | 3.7 | 6.7 | 0.03
CC1(C)[C@@H]2CC[C@@]1(CS(=O)(=O)N1CCC3(CCc4ccccc43)CC1)[C@@H](N1C(=O)CN(CC(=O)O)C1=O)C2 | > 0.3 | > 0.3 | 0.048
CC1(C)[C@@H]2CC[C@@]1(CS(=O)(=O)N1CCC3(C=Cc4ccccc43)CC1)[C@@](O)(CCNC(=O)Cc1c[nH]cn1)C2 | > 0.3 | > 3 | 0.09
CC1(C)[C@@H]2CC[C@@]1(CS(=O)(=O)N1CCC3(CCc4ccccc43)CC1)[C@@H](NC(=O)[C@@H](N)CCC(N)=O)C2 | 2.8 | 7.9 | 0.055
CC1(C)[C@@H]2CC[C@@]1(CS(=O)(=O)N1CCC3(CCc4ccccc43)CC1)[C@@H](NC(=O)Cc1ccccn1)C2 | 3.9 | 6.5 | 0.095
COC(=O)CNC(=O)N[C@H]1C[C@H]2CC[C@]1(CS(=O)(=O)N1CCC3(CCc4ccccc43)CC1)C2(C)C | > 3 | > 3 | 0.16
Cn1cncc1CC(=O)N[C@@H](CCC(N)=O)C(=O)N[C@H]1C[C@H]2CC[C@]1(CS(=O)(=O)N1CCC3(CCc4ccccc43)CC1)C2(C)C | > 0.3 | > 0.3 | 0.0023
CCC(C)(C)C(=O)NCC[C@@]1(O)C[C@H]2CC[C@]1(CS(=O)(=O)N1CCC3(C=Cc4ccccc43)CC1)C2(C)C | 2.3 | 13 | 0.045
CC1(C)[C@@H]2CC[C@@]1(CS(=O)(=O)N1CCC3(CCc4ccccc43)CC1)[C@@H](NC(=O)CN1CC[C@H](N)C1=O)C2 | 2.7 | 8.4 | 0.061
CC1(C)[C@@H]2CC[C@@]1(CS(=O)(=O)N1CCC3(CCc4ccccc43)CC1)[C@@H](NC(=O)c1ccccc1)C2 | 10 | > 10 | 1

Now from value to compound:

IC50 (Vasopressin V1 receptor) [µM] | IC50 (Vasopressin V2 receptor) [µM] | IC50 (Oxytocin receptor) [µM] | SMILES
2.2 | 3.3 | 0.011 | CC1(C)[C@@H]2CC[C@@]1(CS(=O)(=O)N1CCC3(CCc4ccccc43)CC1)[C@@H](NC(=O)C(CCS(C)(=O)=O)c1c[nH]cn1)C2 (single isomer, unassigned; isomer B)
0.96 | 2.7 | 0.014 | CN1CC(=O)N([C@H]2C[C@H]3CC[C@]2(CS(=O)(=O)N2CCC4(CCc5ccccc54)CC2)C3(C)C)C1=O
0.83 | 4.7 | 0.081 | CC1(C)[C@@H]2CC[C@@]1(CS(=O)(=O)N1CCC3(C=Cc4ccccc43)CC1)[C@@](O)(CNC(=O)Cc1ccccn1)C2
0.44 | 1.1 | 0.0041 | CC1(C)[C@@H]2CC[C@@]1(CS(=O)(=O)N1CCC3(CCc4ccccc43)CC1)[C@@H](NC(=O)C(CCS(C)(=O)=O)NC(=O)CN)C2 (some centres undefined)
0.5 | 0.74 | 0.0059 | CC1(C)[C@@H]2CC[C@@]1(CS(=O)(=O)N1CCC3(CCc4ccccc43)CC1)[C@@H](N1C(=O)CN(CC(=O)Nc3ncc[nH]3)C1=O)C2
0.067 | 0.54 | 0.0083 | CC(C)[C@H](NC(=O)Cc1c[nH]cn1)C(=O)NC[C@@]1(O)C[C@H]2CC[C@]1(CS(=O)(=O)N1CCC3(C=Cc4ccccc43)CC1)C2(C)C
0.44 | 0.28 | 0.0012 | CC1(C)[C@@H]2CC[C@@]1(CS(=O)(=O)N1CCC3(CCc4ccccc43)CC1)[C@@H](NC(=O)C(CCS(C)(=O)=O)NC(=O)Cc1c[nH]cn1)C2 (some centres undefined)
1.5 | 2.9 | 0.011 | CC1(C)[C@@H]2CC[C@@]1(CS(=O)(=O)N1CCC3(CCc4ccccc43)CC1)[C@@H](NC(=O)C(CCS(C)(=O)=O)c1c[nH]cn1)C2 (stereo in doubt)
> 0.3 | 3 | 0.33 | CC1(C)[C@@H]2CC[C@@]1(CS(=O)(=O)N1CCC3(CCc4ccccc43)CC1)[C@@H](NC(=O)C(N)CC[N+](=O)[O-])C2 (some centres undefined)
1.2 | 0.49 | 0.0007 | Cn1cnc(CC(=O)NC(CCS(C)(=O)=O)C(=O)N[C@H]2C[C@H]3CC[C@]2(CS(=O)(=O)N2CCC4(CCc5ccccc54)CC2)C3(C)C)c1 (some centres undefined)
2.2 | 1.7 | 0.032 | COC(=O)CCN(C(=O)Cc1cn(C)cn1)[C@H]1C[C@H]2CC[C@]1(CS(=O)(=O)N1CCC3(CCc4ccccc43)CC1)C2(C)C
1.9 | 0.62 | 0.0017 | Cn1cnc(CC(=O)N[C@@H](CCC(N)=O)C(=O)N[C@H]2C[C@H]3CC[C@]2(CS(=O)(=O)N2CCC4(CCc5ccccc54)CC2)C3(C)C)c1
1.1 | 3.6 | 0.18 | CC1(C)[C@@H]2CC[C@@]1(CS(=O)(=O)N1CCC3(C=Cc4ccccc43)CC1)[C@@](O)(CNC(=O)c1ccccn1)C2
